Measured values published in ChEMBL document CHEMBL1138494, “Human glucagon receptor antagonists with thiazole cores. A novel series with superior pharmacokinetic properties” (J Med Chem, 2009).

Target: T1, Gastric inhibitory polypeptide receptor (Homo sapiens, UniProt P48546)
T1 sequence (P48546 whole entry): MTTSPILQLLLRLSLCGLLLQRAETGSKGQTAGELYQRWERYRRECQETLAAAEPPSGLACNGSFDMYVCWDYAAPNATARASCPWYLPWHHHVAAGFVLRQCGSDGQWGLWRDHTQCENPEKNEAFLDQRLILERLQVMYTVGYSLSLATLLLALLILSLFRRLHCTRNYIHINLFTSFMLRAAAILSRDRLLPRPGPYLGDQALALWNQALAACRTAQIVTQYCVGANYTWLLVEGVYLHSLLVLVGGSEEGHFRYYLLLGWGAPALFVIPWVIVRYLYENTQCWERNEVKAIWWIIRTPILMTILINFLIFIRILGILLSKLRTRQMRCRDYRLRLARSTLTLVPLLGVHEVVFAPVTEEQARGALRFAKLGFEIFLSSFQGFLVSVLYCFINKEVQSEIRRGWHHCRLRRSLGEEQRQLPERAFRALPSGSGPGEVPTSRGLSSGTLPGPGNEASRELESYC
Assay: Displacement of [125I]porcine GIP from human recombinant GIPR receptor expressed in BHK cells by scintillation proximity assay
Assay type: cell-based
Conditions: not given

IC50 [nM]	Structure (SMILES)
> 1000	COc1ccccc1-c1csc(N(Cc2ccc(C(=O)NCCC(=O)O)cc2)c2ccc(SC(F)(F)F)cc2)n1
645	O=C(O)CCNC(=O)c1ccc(N(Cc2ccc3c(c2)Cc2ccccc2-3)c2nc(-c3ccc(C(F)(F)F)cc3)cs2)cc1
584	Cc1cc(N(Cc2ccc(C(=O)NCCC(=O)O)cc2)c2nc(-c3cc(C(F)(F)F)cc(C(F)(F)F)c3)cs2)ccc1C(C)C
638	O=C(O)CCNC(=O)c1ccc(CN(c2ccc3c(c2)CCC3)c2nc(-c3ccc(Cl)c(Cl)c3)cs2)cc1
1110	O=C(O)CCNC(=O)c1ccc(CN(c2nc(-c3ccc(Cl)c(Cl)c3)cs2)C2CCCc3ccccc32)cc1 (stereo not given)

Test system: not listed separately
Assay: Tmax in fasted Sprague-Dawley rat at 1.6mg/kg, iv and 3 mg/kg, po
Assay type: ADME, organism-based
Design: dose 3 mg/kg, route oral
Conditions: in vivo
Method in brief: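 Plasma concentration–time profiles were recorded after separate intravenous and peroral dosing at the per-compound doses listed. T_max is reported in min alongside C_max (ng/mL), intravenous half-life and clearance ((mL/min)/kg).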

Tmax [h]	Structure (SMILES)
1.5	O=C(O)CCNC(=O)c1ccc(N(Cc2ccc3c(c2)Cc2ccccc2-3)c2nc(-c3ccc(C(F)(F)F)cc3)cs2)cc1

Test system: not listed separately
Assay: Clearance in fasted Sprague-Dawley rat at 1.66 mg/kg, iv and 3 mg/kg, po
Assay type: ADME, organism-based
Conditions: in vivo
Method in brief: (§1)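 Rats were dosed intravenously and perorally in separate arms, and plasma concentration-time profiles were obtained. Half-life was taken from the iv arm. Clearance, oral bioavailability, Cmax and Tmax were derived from the profiles.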

clearance [mL/min/kg]	Structure (SMILES)
31	O=C(O)CCNC(=O)c1ccc(N(Cc2ccc3c(c2)Cc2ccccc2-3)c2nc(-c3ccc(C(F)(F)F)cc3)cs2)cc1

Test system: not listed separately
Assay: Oral bioavailability in fasted Sprague-Dawley rat at 3 mg/kg by HTLC-MS/MS analysis
Assay type: ADME, organism-based
Conditions: in vivo
Method in brief: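 Separate intravenous and peroral dosing arms per compound, with plasma concentration followed against time. Oral bioavailability (F_po) is reported per compound together with the intravenous half-life and clearance. The dose used for each arm is listed per compound.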

bioavailability [%]	Structure (SMILES)
13	O=C(O)CCNC(=O)c1ccc(N(Cc2ccc3c(c2)Cc2ccccc2-3)c2nc(-c3ccc(C(F)(F)F)cc3)cs2)cc1

Test system: not listed separately
Assay: Half life in fasted Sprague-Dawley rat plasma at 1.66 mg/kg, iv by HTLC-MS/MS analysis
Assay type: ADME, organism-based
Design: dose 1.66 mg/kg, route intravenous
Conditions: not given
Method in brief: as §1

half-life [min]	Structure (SMILES)
40	O=C(O)CCNC(=O)c1ccc(N(Cc2ccc3c(c2)Cc2ccccc2-3)c2nc(-c3ccc(C(F)(F)F)cc3)cs2)cc1

Organism: Homo sapiens
Assay: Selectivity ratio of IC50 for human recombinant glucagon receptor to IC50 for human recombinant GIPR
Conditions: not given
Method in brief: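 Competition binding of compounds to recombinant human glucagon and GIP receptors on BHK cell membranes, run in parallel as a scintillation proximity assay and, for selected compounds, as a membrane filtration assay.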

fold change (FC)	Structure (SMILES)
5	COc1ccccc1-c1csc(N(Cc2ccc(C(=O)NCCC(=O)O)cc2)c2ccc(SC(F)(F)F)cc2)n1
5	O=C(O)CCNC(=O)c1ccc(N(Cc2ccc3c(c2)Cc2ccccc2-3)c2nc(-c3ccc(C(F)(F)F)cc3)cs2)cc1
5	Cc1cc(N(Cc2ccc(C(=O)NCCC(=O)O)cc2)c2nc(-c3cc(C(F)(F)F)cc(C(F)(F)F)c3)cs2)ccc1C(C)C
5	O=C(O)CCNC(=O)c1ccc(CN(c2ccc3c(c2)CCC3)c2nc(-c3ccc(Cl)c(Cl)c3)cs2)cc1
5	O=C(O)CCNC(=O)c1ccc(CN(c2nc(-c3ccc(Cl)c(Cl)c3)cs2)C2CCCc3ccccc32)cc1 (stereo not given)

Organism: Homo sapiens
Assay: Selectivity for human recombinant glucagon receptor over human GLP1R
Conditions: not given

fold change (FC)	Structure (SMILES)
> 50	COc1ccccc1-c1csc(N(Cc2ccc(C(=O)NCCC(=O)O)cc2)c2ccc(SC(F)(F)F)cc2)n1
> 50	O=C(O)CCNC(=O)c1ccc(N(Cc2ccc3c(c2)Cc2ccccc2-3)c2nc(-c3ccc(C(F)(F)F)cc3)cs2)cc1
> 50	Cc1cc(N(Cc2ccc(C(=O)NCCC(=O)O)cc2)c2nc(-c3cc(C(F)(F)F)cc(C(F)(F)F)c3)cs2)ccc1C(C)C
> 50	O=C(O)CCNC(=O)c1ccc(CN(c2ccc3c(c2)CCC3)c2nc(-c3ccc(Cl)c(Cl)c3)cs2)cc1
> 50	O=C(O)CCNC(=O)c1ccc(CN(c2nc(-c3ccc(Cl)c(Cl)c3)cs2)C2CCCc3ccccc32)cc1 (stereo not given)

Target: Glucagon receptor (Homo sapiens, UniProt P47871)
Sequence (P47871 whole entry): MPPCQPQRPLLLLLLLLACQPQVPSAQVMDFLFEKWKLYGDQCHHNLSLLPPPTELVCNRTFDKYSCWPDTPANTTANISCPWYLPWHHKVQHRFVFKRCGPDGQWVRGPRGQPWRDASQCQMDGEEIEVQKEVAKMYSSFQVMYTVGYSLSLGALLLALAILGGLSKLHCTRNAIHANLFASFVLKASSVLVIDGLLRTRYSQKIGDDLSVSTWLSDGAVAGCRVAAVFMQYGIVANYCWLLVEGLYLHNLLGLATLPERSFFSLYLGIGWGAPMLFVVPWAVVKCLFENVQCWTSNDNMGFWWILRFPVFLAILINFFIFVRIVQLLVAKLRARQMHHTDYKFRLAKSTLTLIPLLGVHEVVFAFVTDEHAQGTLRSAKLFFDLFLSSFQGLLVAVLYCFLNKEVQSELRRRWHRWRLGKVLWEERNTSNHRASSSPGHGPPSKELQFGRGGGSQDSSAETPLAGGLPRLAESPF
Assay: Displacement of [125I]porcine glucagon from human recombinant glucagon receptor expressed in BHK cells by scintillation proximity assay
Assay type: cell-based
Conditions: not given

IC50 [nM]	Structure (SMILES)
420	COc1ccccc1-c1csc(N(Cc2ccc(C(=O)NCCC(=O)O)cc2)c2ccc(SC(F)(F)F)cc2)n1
78	O=C(O)CCNC(=O)c1ccc(N(Cc2ccc3c(c2)Cc2ccccc2-3)c2nc(-c3ccc(C(F)(F)F)cc3)cs2)cc1
131	Cc1cc(N(Cc2ccc(C(=O)NCCC(=O)O)cc2)c2nc(-c3cc(C(F)(F)F)cc(C(F)(F)F)c3)cs2)ccc1C(C)C
99	O=C(O)CCNC(=O)c1ccc(CN(c2ccc3c(c2)CCC3)c2nc(-c3ccc(Cl)c(Cl)c3)cs2)cc1
531	O=C(O)CCNC(=O)c1ccc(CN(c2nc(-c3ccc(Cl)c(Cl)c3)cs2)C2CCCc3ccccc32)cc1 (stereo not given)

Test system: not listed separately
Assay: Cmax in fasted Sprague-Dawley rat at 1.66mg/kg, iv and 3 mg/kg, po
Assay type: ADME, organism-based
Design: dose 3 mg/kg, route oral
Conditions: in vivo
Method in brief: as §1

Cmax [ng/mL]	Structure (SMILES)
93	O=C(O)CCNC(=O)c1ccc(N(Cc2ccc3c(c2)Cc2ccccc2-3)c2nc(-c3ccc(C(F)(F)F)cc3)cs2)cc1
